From ChEMBL document CHEMBL1140876, “Synthesis and antibacterial property of quinolines with potent DNA gyrase activity” (2009) come the findings set out here.

Assay [1] concerns Pseudomonas aeruginosa. Put plainly: Antimicrobial activity against Pseudomonas aeruginosa at 5 ug after 24 hrs by disk diffusion method. It counts as functional. The conditions noted are these: read-out: IZ. The method in brief:
(§1)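 Inoculum made in 0.85% saline against McFarland standard, swabbed evenly onto nutrient agar; sterile filter-paper discs set equidistant and loaded with equal volumes of drug at varying amounts; zone of inhibition measured after 24 h at 37 °C; ciprofloxacin reference.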

Assay [2] deals with Klebsiella pneumoniae. Nature of the assay: Antimicrobial activity against Klebsiella pneumoniae at 5 ug after 24 hrs by disk diffusion method. Type of assay: functional. The conditions noted are these: read-out: IZ. In outline: as §1
For assay [3], the system named is Pseudomonas aeruginosa. Nature of the assay: Antimicrobial activity against Pseudomonas aeruginosa at 25 ug after 24 hrs by disk diffusion method. The conditions noted are these: read-out: IZ. Type of assay: functional. The method in brief: as §1
The next assay relates to Salmonella typhi. Nature of the assay: Antimicrobial activity against Salmonella typhi by broth microdilution assay. It counts as functional, Salmonella enterica subsp. enterica serovar Typhi. The conditions noted are these: Salmonella enterica. In outline:
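Broth microdilution in 96-well plates following the NCCLS 1997 protocol. Final inoculum was 10^5 cfu/mL, with a control organism run alongside. Plates were incubated at 35.7 °C in air for 18–20 h. MIC is the lowest concentration with no visible growth.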

Assay [4] relates to Salmonella typhimurium. Nature of the assay: Antimicrobial activity against Salmonella Typhimurium at 15 ug after 24 hrs by disk diffusion method. It counts as functional, Salmonella enterica subsp. enterica serovar Typhimurium. The conditions noted are these: Salmonella enterica, read-out: IZ. The method in brief: as §1
The subject of assay [5] is Pseudomonas aeruginosa. Nature of the assay: Antimicrobial activity against Pseudomonas aeruginosa at 15 ug after 24 hrs by disk diffusion method. It counts as functional. The conditions noted are these: read-out: IZ. The method in brief: as §1
Assay [6] relates to Pseudomonas aeruginosa. Put plainly: Antimicrobial activity against Pseudomonas aeruginosa at 20 ug after 24 hrs by disk diffusion method. It counts as functional. The conditions noted are these: read-out: IZ. The method in brief:
as §1

In assay [7] the test system is Bacillus subtilis. Put plainly: Antimicrobial activity against Bacillus subtilis at 20 ug after 24 hrs by disk diffusion method. It counts as functional. The conditions noted are these: read-out: IZ. The method in brief:
as §1

Assay [8] has as its system Salmonella typhimurium. Nature of the assay: Antimicrobial activity against Salmonella Typhimurium at 5 ug after 24 hrs by disk diffusion method. It counts as functional, Salmonella enterica subsp. enterica serovar Typhimurium. The conditions noted are these: Salmonella enterica, read-out: IZ. The method in brief:
as §1

Assay [9] relates to Klebsiella pneumoniae. Put plainly: Antimicrobial activity against Klebsiella pneumoniae at 25 ug after 24 hrs by disk diffusion method. It counts as functional. The conditions noted are these: read-out: IZ. In outline: as §1
Assay [10] concerns Escherichia coli. Put plainly: Antimicrobial activity against Escherichia coli at 20 ug after 24 hrs by disk diffusion method. Type of assay: functional. The conditions noted are these: read-out: IZ. In outline: as §1
Assay [11] has as its system Staphylococcus aureus. Nature of the assay: Antimicrobial activity against Staphylococcus aureus at 15 ug after 24 hrs by disk diffusion method. Type of assay: functional. The conditions noted are these: read-out: IZ. In outline:
as §1

Assay [12] relates to Escherichia coli. Nature of the assay: Antimicrobial activity against Escherichia coli at 10 ug after 24 hrs by disk diffusion method. It counts as functional. The conditions noted are these: read-out: IZ. In outline: as §1
The test system of assay [13] is Bacillus subtilis. Nature of the assay: Antimicrobial activity against Bacillus subtilis at 25 ug after 24 hrs by disk diffusion method. It counts as functional. The conditions noted are these: read-out: IZ. In outline: as §1
For assay [14], the system named is Staphylococcus aureus. Nature of the assay: Antimicrobial activity against Staphylococcus aureus at 5 ug after 24 hrs by disk diffusion method. The conditions noted are these: read-out: IZ. Type of assay: functional. In outline: as §1
For assay [15], the system named is Escherichia coli. Put plainly: Antimicrobial activity against Escherichia coli by broth microdilution assay. It counts as functional. The method in brief:
(§2)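 Broth microdilution per NCCLS 1997 in 96-well plate; final inoculum 10^5 cfu/mL; incubated 35.7 °C in air 18–20 h; MIC read as lowest concentration with no visible growth.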

The test system of assay [16] is Pseudomonas aeruginosa. Nature of the assay: Antimicrobial activity against Pseudomonas aeruginosa at 10 ug after 24 hrs by disk diffusion method. It counts as functional. The conditions noted are these: read-out: IZ. In outline: as §1
The subject of assay [17] is Salmonella typhimurium. Put plainly: Antimicrobial activity against Salmonella Typhimurium at 25 ug after 24 hrs by disk diffusion method. It counts as functional, Salmonella enterica subsp. enterica serovar Typhimurium. The conditions noted are these: Salmonella enterica, read-out: IZ. The method in brief:
as §1

In assay [18] the test system is Klebsiella pneumoniae. Put plainly: Antimicrobial activity against Klebsiella pneumoniae at 15 ug after 24 hrs by disk diffusion method. Type of assay: functional. The conditions noted are these: read-out: IZ. The method in brief: as §1
Assay [19] relates to Staphylococcus aureus. Put plainly: Antimicrobial activity against Staphylococcus aureus at 10 ug after 24 hrs by disk diffusion method. The conditions noted are these: read-out: IZ. It counts as functional. In outline:
as §1

Assay [20] deals with Salmonella typhimurium. Put plainly: Antimicrobial activity against Salmonella Typhimurium at 10 ug after 24 hrs by disk diffusion method. The conditions noted are these: Salmonella enterica, read-out: IZ. It counts as functional, Salmonella enterica subsp. enterica serovar Typhimurium. In outline:
as §1

Assay [21] concerns Pseudomonas aeruginosa. Nature of the assay: Antimicrobial activity against Pseudomonas aeruginosa by broth microdilution assay. Type of assay: functional. In outline: as §2
Assay [22] is described as follows: Inhibition of DNA gyrase assessed as pBR322 DNA relaxation at 1 uM. In outline:
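Relaxation without ATP: gyrase (60 nM) with supercoiled pBR322 DNA (6 nM) and drug at […] for 1 h at 37 °C; relaxation judged by gel. Ciprofloxacin, novobiocin and nalidixic acid comparators.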

Assay [23] deals with Staphylococcus aureus. Put plainly: Antimicrobial activity against Staphylococcus aureus at 25 ug after 24 hrs by disk diffusion method. The conditions noted are these: read-out: IZ. Type of assay: functional. In outline: as §1
Assay [24] concerns Escherichia coli. Nature of the assay: Antimicrobial activity against Escherichia coli at 25 ug after 24 hrs by disk diffusion method. It counts as functional. The conditions noted are these: read-out: IZ. The method in brief: as §1
Assay [25] relates to Klebsiella pneumoniae. Nature of the assay: Antimicrobial activity against Klebsiella pneumoniae at 10 ug after 24 hrs by disk diffusion method. Type of assay: functional. The conditions noted are these: read-out: IZ. In outline:
as §1

In assay [26] the test system is Bacillus subtilis. Put plainly: Antimicrobial activity against Bacillus subtilis at 15 ug after 24 hrs by disk diffusion method. It counts as functional. The conditions noted are these: read-out: IZ. The method in brief:
as §1

The test system of assay [27] is Staphylococcus aureus. Nature of the assay: Antimicrobial activity against Staphylococcus aureus at 20 ug after 24 hrs by disk diffusion method. Type of assay: functional. The conditions noted are these: read-out: IZ. The method in brief:
as §1

The test system of assay [28] is Klebsiella pneumoniae. Put plainly: Antimicrobial activity against Klebsiella pneumoniae at 20 ug after 24 hrs by disk diffusion method. It counts as functional. The conditions noted are these: read-out: IZ. The method in brief: as §1
The subject of assay [29] is Staphylococcus aureus. Put plainly: Antimicrobial activity against Staphylococcus aureus by broth microdilution assay. It counts as functional. The method in brief: as §2
Assay [30] has as its system Klebsiella pneumoniae. Put plainly: Antimicrobial activity against Klebsiella pneumoniae by broth microdilution assay. Type of assay: functional. In outline: as §2
Assay [31] relates to Escherichia coli. Nature of the assay: Antimicrobial activity against Escherichia coli at 15 ug after 24 hrs by disk diffusion method. It counts as functional. The conditions noted are these: read-out: IZ. The method in brief:
as §1

Assay [32] has as its system Bacillus subtilis. Nature of the assay: Antimicrobial activity against Bacillus subtilis by broth microdilution assay. Type of assay: functional. In outline:
as §2

Assay [33] concerns Escherichia coli. Nature of the assay: Inhibition of DNA gyrase gene expression in Escherichia coli assessed as decrease in band intensity by RT-PCR amplification. In outline: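 E. coli treated with drug; total RNA from cells sampled up to 24 h; 2 µg RNA to cDNA with MMLV reverse transcriptase; gyrase gene PCR (94 °C 4 min initial denaturation, 72 °C 7 min final extension); products on agarose gel, band intensity normalized to GAPDH; untreated cells as negative control.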

Assay [34] deals with Salmonella typhimurium. Nature of the assay: Antimicrobial activity against Salmonella Typhimurium at 20 ug after 24 hrs by disk diffusion method. Type of assay: functional, Salmonella enterica subsp. enterica serovar Typhimurium. The conditions noted are these: Salmonella enterica, read-out: IZ. The method in brief: as §1
Assay [35] in a line: Inhibition of DNA gyrase assessed as conversion of relaxed pBR322 to supercoiled form. In outline: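 Supercoiling in 15 µL reactions: gyrase assay buffer, 150 ng relaxed pBR322, 2–3 µL purified DNA gyrase, 3 h at 37 °C (E. coli); stopped with 50% glycerol/0.25% bromophenol blue; 1% agarose in 1× TBE pH 8.3, 90 V 3 h; ethidium bromide stain; supercoiled band brightness by densitometry. Ciprofloxacin comparator.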

The subject of assay [36] is Escherichia coli. Put plainly: Antimicrobial activity against Escherichia coli at 5 ug after 24 hrs by disk diffusion method. It counts as functional. The conditions noted are these: read-out: IZ. In outline: as §1
Assay [37] is described as follows: Inhibition of DNA gyrase assessed as pBR322 DNA relaxation at 2.5 uM. The method in brief: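 Gyrase (60 nM) was incubated with supercoiled pBR322 DNA (6 nM) and increasing compound concentrations (0, 0.1, 0.25, 0.5, 2.5) without ATP for 1 h at 37 °C. Relaxation of the supercoiled DNA was evaluated.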

Values after ≈ are worked out from the molar mass of the structure shown. Active and inactive are the calls of the source. The calls are words filed in the database; no cut-off is given here.

With `Cn1c(=O)c2cc3n(c2n(C)c1=O)CC1C3Nc2ccc(Cl)cc2C1(C)C` (centres undefined), the zone of inhibition at 5 µg/disc turned out to be 10 mm with Pseudomonas aeruginosa [1]; 20 mm with Klebsiella pneumoniae [2]; 10 mm in the assay on Salmonella typhimurium [8]; 20 mm in the assay on Staphylococcus aureus [14]; 10 mm in the assay with Escherichia coli [36]. Also, the zone of inhibition at 25 µg/disc in the assay on Pseudomonas aeruginosa [3] amounted to 23 mm; in the assay on Klebsiella pneumoniae [9], 36 mm; in the assay with Bacillus subtilis [13], 9 mm; in the assay on Salmonella typhimurium [17] it was 24 mm; in the assay with Staphylococcus aureus [23], 36 mm; in the assay with Escherichia coli [24] it was 23 mm. For the same molecule, the MIC50 against Salmonella typhi was 0.09 µg/mL (≈ 0.234 µM); in the assay with Escherichia coli [15], 0.06 µg/mL (≈ 0.156 µM); in the assay on Pseudomonas aeruginosa [21], 0.125 µg/mL (≈ 0.325 µM); in the assay with Staphylococcus aureus [29], 0.25 µg/mL (≈ 0.65 µM); with Klebsiella pneumoniae [30], 0.125 µg/mL (≈ 0.325 µM); in the assay on Bacillus subtilis [32] it was 0.25 µg/mL (≈ 0.65 µM). Further, the MIC90 in the assay on Salmonella typhi was 0.15 µg/mL (≈ 0.39 µM); against Escherichia coli [15], 0.25 µg/mL (≈ 0.65 µM); against Pseudomonas aeruginosa [21] it was 1 µg/mL (≈ 2.6 µM); with Klebsiella pneumoniae [30], 2 µg/mL (≈ 5.2 µM); in the assay on Bacillus subtilis [32], 1.2 µg/mL (≈ 3.12 µM). For the same molecule, the zone of inhibition at 15 µg/disc with Salmonella typhimurium [4] turned out to be 18 mm; in the assay with Pseudomonas aeruginosa [5] it was 16 mm; in the assay on Staphylococcus aureus [11], 26 mm; with Klebsiella pneumoniae [18] it was 30 mm; in the assay on Bacillus subtilis [26], 6 mm; in the assay on Escherichia coli [31] it was 18 mm. In addition, the zone of inhibition at 20 µg/disc in the assay on Pseudomonas aeruginosa [6] turned out to be 20 mm; in the assay with Bacillus subtilis [7], 7 mm; in the assay with Escherichia coli [10], 20 mm; in the assay with Staphylococcus aureus [27], 30 mm; in the assay on Klebsiella pneumoniae [28], 34 mm; in the assay on Salmonella typhimurium [34], 22 mm. Further, the zone of inhibition at 10 µg/disc came to 16 mm with Escherichia coli [12]; 14 mm in the assay on Pseudomonas aeruginosa [16]; 24 mm in the assay with Staphylococcus aureus [19]; 16 mm in the assay on Salmonella typhimurium [20]; 26 mm in the assay on Klebsiella pneumoniae [25]. The result (in assay [22]; in the assay with Escherichia coli [33]; in assay [35]) was Active.

As for `CCn1cc(C(=O)O)c(=O)c2ccc(C)nc21`, the result in assay [35] and in assay [37] was Active.
